What was measured:
Rattus norvegicus = test: Cardiotoxicity in rat at 30 to 300 mg/kg, po; format: toxicity, organism-based; parameters: dose 30-300 mg/kg, route oral; conditions: in vivo
In short: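 Conscious rats were given oral doses of 30, 100 and 300 mg/kg. Body temperature, cardiovascular and electrocardiographic parameters were monitored.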

in vivo = conditions: CD, rat, iv, 1 mg/kg
Salmonella typhimurium = test: Genotoxicity in Salmonella typhimurium by Ames test; format: toxicity, organism-based; conditions: salmonella enterica subsp. enterica serovar typhimurium

half-life (in vivo): 2.5 h
Compound: COc1cccc2c1c(NS(=O)(=O)c1ccc(Cl)s1)nn2Cc1cccc(CNC(=O)C(C)(C)O)c1
Activity (Rattus norvegicus): Non-toxic | Activity (Salmonella typhimurium): Non-toxic
